Tests used:
[1] = molecular target: T1, Cytochrome P450 2A6 (Homo sapiens, UniProt P11509); test: Inhibition of human CYP2A6 in baculovirus-infected insect cell system using […] as substrate preincubated for 10 mins by fluorescence assay
T1 sequence (P11509 whole entry): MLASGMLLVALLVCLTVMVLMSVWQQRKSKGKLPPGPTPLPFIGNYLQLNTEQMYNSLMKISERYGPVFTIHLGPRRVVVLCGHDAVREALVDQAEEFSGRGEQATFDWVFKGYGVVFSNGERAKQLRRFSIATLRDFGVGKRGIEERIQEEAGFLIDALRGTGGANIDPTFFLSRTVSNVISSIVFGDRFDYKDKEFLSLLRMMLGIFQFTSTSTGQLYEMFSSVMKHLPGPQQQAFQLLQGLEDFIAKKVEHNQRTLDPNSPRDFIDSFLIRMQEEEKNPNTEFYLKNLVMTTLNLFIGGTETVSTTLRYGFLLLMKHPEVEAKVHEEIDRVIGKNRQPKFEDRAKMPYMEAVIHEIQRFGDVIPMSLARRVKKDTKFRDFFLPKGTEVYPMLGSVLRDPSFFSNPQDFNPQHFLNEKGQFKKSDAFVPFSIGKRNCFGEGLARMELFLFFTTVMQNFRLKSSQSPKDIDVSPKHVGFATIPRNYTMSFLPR
Outline: (§1)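 Coumarin 7-hydroxylation by baculovirus/insect-cell human CYP2A6. Reaction started with NADPH (final 0.33 mM) and preincubated 10 min at 37 °C. Stopped with 10% TCA, then 1.6 M glycine-NaOH added; 7-hydroxycoumarin fluorescence read at ex 355/em 450 nm. Blanks subtracted; activity as % of control; IC50 by nonlinear fitting.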

[2] = molecular target: T1, Cytochrome P450 2A6; test: Inhibition of human CYP2A6 in baculovirus-infected insect cell system using […] as substrate incubated for 30 mins prior to substrate addition measured after 10 mins by fluorescence assay; details: for inhibition (INH): human, 10 min
[3] = molecular target: T1, Cytochrome P450 2A6; test: (§2) Irreversible inhibition of human CYP2A6 in baculovirus-infected insect cell system using […] as substrate incubated for 10 mins by fluorescence assay
Outline: (§3)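 Inactivation: five inhibitor concentrations plus vehicle preincubated various times (including 0 min) with 5–20 pmol CYP2A6 and NADPH. Then diluted 10–40 fold into 50 mM Tris–HCl pH 7.4, 5 mM MgCl2, 10 µM coumarin, 0.3 mM NADPH, 10 min at 37 °C. Kobs from ln activity vs time; Kinact and Ki from double-reciprocal regression.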

[4] = molecular target: T2, CYP2A6 (Homo sapiens, UniProt P11509); test: as §2; details: human, probe coumarin (printed: coumarin 7); outline: as §3
T2 sequence (P11509 whole entry): T1 sequence (P11509 whole entry)

[5] = molecular target: T1, Cytochrome P450 2A6; test: Inhibition of human CYP2A6 in baculovirus-infected insect cell system using […] as substrate in presence of mouse liver cytosolic fraction by fluorescence assay
[6] = molecular target: T1, Cytochrome P450 2A6; test: Reversible inhibition of human CYP2A6 in baculovirus-infected insect cell system using […] as substrate preincubated for 10 mins by fluorescence assay; outline: as §1
[7] = molecular target: T1, Cytochrome P450 2A6; test: Competitive inhibition of human CYP2A6 in baculovirus-infected insect cell system assessed as nicotine metabolism after 15 mins
Outline: (§4)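 Nicotine oxidation by expressed CYP2A6 (with P450 reductase and cytochrome b5): 10 pmol CYP and 10 pmol b5/ml, 1 mM NADPH, 50 µl cytosol, 50 mM Tris–HCl pH 7.4, 37 °C, 15 min. Stopped with 4% v/v Na2CO3; 5-methylcotinine internal standard; nicotine and metabolites quantified by HPLC. Drug concentrations expressed as free base.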

[8] = molecular target: T1, Cytochrome P450 2A6; test: Mixed-type inhibition of human CYP2A6 in baculovirus-infected insect cell system assessed as nicotine metabolism after 15 mins; outline: as §4
[9] = molecular target: T1, Cytochrome P450 2A6; test: Irreversible inhibition of human CYP2A6 in baculovirus-infected insect cell system assessed as nicotine metabolism after 15 mins; outline: as §4

SMILES	IC50 [1]	inhibition (INH) [2]	further results
Cc1ccc(C#N)cc1	8100 nM	–	–
NCc1cc2ccccc2s1	–	Active	Ki [1]: 10 nM
O=Cc1cc2ccccc2[nH]1	11000 nM	–	Ki ([3]; read-out: Ki): 2400 nM; kinact at 10 min [4]: 0.00133 s⁻¹; IC50 [2]: 1800 nM
O=Cc1cc2ccccc2o1	17000 nM	–	–
Brc1ccc2[nH]ccc2c1	7400 nM	Active	–
O=Cc1cc2cnccc2s1	300 nM	Active	inhibition (INH) [5]: Not Active; inhibition (INH) [6]: Active; Ki [7]: 1100 nM; Ki [1]: 70 nM
O=Cc1cc2ccncc2s1	400 nM	Active	inhibition (INH) [5]: Not Active; Ki [7]: 4200 nM; Ki [1]: 60 nM
NCc1csc2ccc(Cl)cc12	400 nM	Active	Ki [8]: 6000 nM; Ki [1]: 90 nM
CNCc1cc2ccccc2s1	500 nM	Active	–
NCc1csc2ccc(Br)cc12	700 nM	Active	inhibition (INH) [6]: Active; Ki [8]: 800 nM; Ki [1]: 200 nM
O=Cc1ccc2sccc2c1	900 nM	Active	–
NCc1cc2cnccc2s1	1000 nM	Active	–
CN(C)Cc1cc2cnccc2s1	1400 nM	Active	inhibition (INH) [6]: Active; Ki [7]: 500 nM; Ki [1]: 600 nM
CNCc1cc2cnccc2s1	1500 nM	Active	–
CNCc1cc2cccnc2s1	2200 nM	Active	Ki [1]: 800 nM
O=Cc1cc2ccccc2s1	3200 nM	–	Ki ([3]; read-out: Ki(app)): 130 nM; IC50 [2]: 800 nM
Cc1ccc2sc(C=O)cc2c1	3400 nM	Active	–
O=Cc1csc2ccc(Br)cc12	5000 nM	–	Ki ([3]; read-out: Ki(app)): 1500 nM; IC50 [2]: 500 nM
NCc1cc2ccncc2s1	5200 nM	Active	–
NC(=S)c1csc2ccncc12	6600 nM	Active	–
O=Cc1cc2cccnc2s1	8000 nM	–	Ki ([3]; read-out: Ki): 2400 nM; kinact at 10 min [4]: 0.00133 s⁻¹; IC50 [2]: 400 nM
O=Cc1cccc2ccsc12	11000 nM	Active	–
OCc1cc2ccccc2s1	18000 nM	Active	–

SMILES	IC50 [1]	inhibition (INH) [2]	further results
OCc1csc2ccccc12	37000 nM	Active	–
N#Cc1csc2ccc(Cl)cc12	41000 nM	Active	–
N#CCc1csc2ccc(Cl)cc12	51000 nM	Active	–
Cc1csc2ccc(Cl)cc12	88000 nM	Active	–
O=C(Cl)c1csc2ccccc12	270000 nM	–	–
O=Cc1ccc2occc2c1	400 nM	–	Ki ([3]; read-out: Ki): 2400 nM; kinact at 10 min [4]: 0.00133 s⁻¹; inhibition (INH) [5]: Not Active; Ki [7]: 5500 nM; IC50 [2]: 50 nM; Ki [1]: 70 nM
N#Cc1ccc2occc2c1	1600 nM	–	Ki ([3]; read-out: Ki): 2400 nM; kinact at 10 min [4]: 0.00133 s⁻¹; Ki [9]: 200 nM; IC50 [2]: 600 nM; Ki [1]: 100 nM
N#Cc1cc2ccccc2o1	52000 nM	–	–
O=Cc1cc2cc(Br)ccc2o1	72000 nM	–	–
OCc1cc2cc(Br)ccc2o1	< 100000 nM	–	–
NCc1cc2cc(Br)ccc2o1	< 100000 nM	–	–
O=CCc1coc2ccccc12	< 100000 nM	–	–
Brc1cc2ccccc2o1	140000 nM	–	–
O=Cc1ccc2[nH]ccc2c1	400 nM	Active	inhibition (INH) [5]: Not Active; Ki [7]: 1800 nM; Ki [1]: 70 nM
Cn1ccc2cc(C=O)ccc21	680 nM	Active	–
O=Cc1ccc2cc[nH]c2c1	1500 nM	Active	–
Cn1ccc2ccc(C=O)cc21	8400 nM	Active	–
O=Cc1c[nH]c2cccc(Br)c12	12000 nM	Active	Ki [1]: 8600 nM
Cc1cc2cc(N)ccc2[nH]1	34000 nM	Active	–
O=Cc1c[nH]c2cc(Br)ccc12	57000 nM	Active	Ki [1]: 3300 nM
CCc1ccc(C#N)cc1	7400 nM	–	–
O=Cc1c[nH]c2ccccc12 [3-FORMYLINDOLE]	79000 nM	Active	Ki [1]: 11000 nM

— ChEMBL document CHEMBL3352764, “Rational design of novel CYP2A6 inhibitors” (Bioorg Med Chem, 2014)
